Measured values pooled from the literature.
Lines come from different studies, so protocols differ.
Target: D(2) dopamine receptor (DRD2, Homo sapiens, UniProt P14416)

CNC(=O)[C@@]12C[C@@H]1[C@@H](n1cnc3c(NC)nc(C#Cc4cccs4)nc31)[C@H](O)[C@@H]2O  Ki (cell-free assay, radioligand): > 10 µM
Oc1cccc(CCC2=NCCN2CCc2ccccc2)c1  Ki (ligand displacement, radioligand): > 10 µM
O=C1c2ccccc2CCN1CCCCN1CCN(c2ccccn2)CC1  Ki (ligand displacement, radioligand): 0.805 µM
FC(F)(F)c1nc2cc(OCCCCN3CCN(c4cccc(Cl)c4Cl)CC3)ccc2s1  EC50 (cAMP, agonist, luciferase): 0.14 µM
COc1ccc2c(c1)C(=O)N(CCCN1CCN(c3ccccc3OC)CC1)C2  Ki (ligand displacement, radioligand): 1.5 µM
CCOCc1nc(O)c(-c2nnc(Cc3ccc(Cl)cn3)o2)c(O)c1-c1c(OC)cccc1OC  IC50 (ligand displacement, radioligand): > 30 µM
CCN(CC)c1ccc(C2Nc3ccc(C(=O)c4ccccc4)cc3NC3=C2C(=O)CC(C)(C)C3)cc1 (centres unmarked)  Ki (cell-free assay, radioligand): > 10 µM
CCO[C@H]1CCN(Cc2c(OC)cc(C)c3[nH]ccc23)[C@H](c2ccc(C(=O)O)cc2)C1  Kd (cell-free assay): > 30 µM
Oc1cccc(CCC2=NCCN2Cc2ccccc2)c1  Ki (ligand displacement, radioligand): > 10 µM
O=C1c2ccccc2CCN1CCCCN1CCN(c2cccc(Cl)c2Cl)CC1  Ki (ligand displacement, radioligand): 0.014 µM
CC(C)c1nc2cc(OCCCCN3CCN(c4cccc5c4OCCN5)CC3)ccc2s1  EC50 (β-arrestin recruitment, agonist): 0.016 µM
COc1ccc(CCC2=NCCN2CCc2ccccc2)cc1  Ki (ligand displacement, radioligand): > 10 µM
CCc1nc2cc(OCCCCN3CCN(c4cccc(Cl)c4Cl)CC3)ccc2s1  EC50 (cAMP, agonist, luciferase): 0.098 µM
CCCCN1CCC(COC(=O)c2ccc(N)c(OCF)c2)CC1  Ki (cell-free assay, radioligand): > 10 µM
